Measured values as given in article PMC4280364 (ChemMedChem, 2014).

Columns and labels:
[1] = target: T1, D1-active mutant (E578Q) (Homo sapiens, UniProt P55072, E578Q); conditions: previous studies of the authors; cited from earlier work
[2] = target: wild-type p97 (Homo sapiens, UniProt P55072); experiment: ATPase assay, wild type p97; type: biochemical
In short: (§1)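 Human p97 (WT or the Walker B mutant named), 25 nM monomer, in 50 mM Tris pH 7.4, 20 mM MgCl2, 1 mM EDTA, 0.5 mM TCEP, 0.01% Triton X-100 and 200 μM ATP. An initial 4-dose titration (30, 10, 3.3, 1.1 μM) was run in triplicate, then an 8-dose titration (30 down to 0.04 μM, plus 0). ATPase activity was read with Biomol Green reagent.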

[3] = target: D2-active mutant (E305Q) (Homo sapiens, UniProt P55072, E305Q); experiment: ATPase assay, D2-active Walker B mutant; type: biochemical
In short: as §1

[4] = target: T2, p97-p47 complex (Homo sapiens, UniProt P55072); experiment: ATPase assay, p97-p47 complex; type: biochemical
In short: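 The p97-p47 complex was formed by adding p47 to 400 nM final with human p97 at 25 nM monomer. Buffer was 50 mM Tris pH 7.4, 20 mM MgCl2, 1 mM EDTA, 0.5 mM TCEP, 0.01% Triton X-100 and 200 μM ATP. Titrations were 4-dose in triplicate (30–1.1 μM), then 8-dose (30–0.04 μM, plus 0). Activity was detected with Biomol Green reagent.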

[5] = target: T1, D1-active mutant (E578Q); experiment: ATPase assay, D1-active Walker B mutant; type: biochemical
In short: as §1

[6] = target: T2, p97-p47 complex; conditions: cited from earlier work; for inhibition of the p97-p47 complex compared to p97 alone, in words: Figure 1 legend, earlier work of the authors; for fold decrease in potency caused by p47 (p97-p47 complex versus p97): previously found by the authors

Chain of D2-active mutant (E305Q) (P55072 whole entry E305Q): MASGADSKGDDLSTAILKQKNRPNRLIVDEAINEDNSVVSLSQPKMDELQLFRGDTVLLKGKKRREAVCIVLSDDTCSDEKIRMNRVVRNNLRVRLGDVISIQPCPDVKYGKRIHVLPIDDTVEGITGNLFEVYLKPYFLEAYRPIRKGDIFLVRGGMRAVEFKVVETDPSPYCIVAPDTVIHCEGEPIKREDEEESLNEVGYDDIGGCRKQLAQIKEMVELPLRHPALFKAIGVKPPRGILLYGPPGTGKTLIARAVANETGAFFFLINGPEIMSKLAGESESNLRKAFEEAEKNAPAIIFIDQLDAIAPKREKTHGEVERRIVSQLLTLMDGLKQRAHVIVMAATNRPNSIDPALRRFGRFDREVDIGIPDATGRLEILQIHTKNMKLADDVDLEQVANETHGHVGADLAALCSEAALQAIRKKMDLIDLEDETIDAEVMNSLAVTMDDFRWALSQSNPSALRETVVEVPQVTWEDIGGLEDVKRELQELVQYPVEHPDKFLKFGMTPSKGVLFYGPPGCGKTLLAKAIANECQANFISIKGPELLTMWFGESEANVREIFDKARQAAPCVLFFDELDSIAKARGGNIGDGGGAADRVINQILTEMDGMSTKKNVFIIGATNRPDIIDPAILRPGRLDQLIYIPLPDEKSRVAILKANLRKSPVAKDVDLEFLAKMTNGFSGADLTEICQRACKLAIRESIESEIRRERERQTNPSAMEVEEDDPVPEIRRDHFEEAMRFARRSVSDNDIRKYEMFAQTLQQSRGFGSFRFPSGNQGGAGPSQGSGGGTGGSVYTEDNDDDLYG
T1 sequence (P55072 whole entry E578Q): as the sequence (P55072 whole entry E305Q) above, with Q305E, E578Q counted along it
T2 sequence (P55072 whole entry): as the sequence (P55072 whole entry E305Q) above, with Q305E counted along it
T2 sequence (Q9UNZ2 whole entry partner): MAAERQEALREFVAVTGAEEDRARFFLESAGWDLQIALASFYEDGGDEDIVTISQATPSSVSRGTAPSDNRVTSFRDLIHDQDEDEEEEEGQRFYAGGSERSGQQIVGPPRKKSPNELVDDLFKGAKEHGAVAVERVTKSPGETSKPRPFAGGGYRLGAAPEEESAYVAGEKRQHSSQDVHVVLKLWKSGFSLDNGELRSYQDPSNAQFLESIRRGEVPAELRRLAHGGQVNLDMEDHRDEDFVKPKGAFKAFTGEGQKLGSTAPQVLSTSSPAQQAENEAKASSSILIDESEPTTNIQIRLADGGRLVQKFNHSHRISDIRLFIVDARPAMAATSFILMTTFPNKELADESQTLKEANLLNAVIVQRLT
Chain of wild-type p97 (P55072 whole entry): as the sequence (P55072 whole entry E305Q) above, with Q305E counted along it

| Structure (SMILES) | domain selectivity D1 versus D2, in words [1] | IC50 [2] [µM] | IC50 [3] [µM] | fold increase of IC50 against the D2-active mutant (E305Q) compared to WT p97 ([3]; 200 μM ATP) [fold] | selectivity toward the D2 domain ([3]; D2 versus D1) [fold] | IC50 [4] [µM] | IC50 [5] [µM] | fold increase of IC50 against the D1-active mutant (E578Q) compared to WT p97 ([5]; 200 μM ATP) [fold] | inhibition of the p97-p47 complex compared to p97 alone, in words [6] | fold decrease in potency caused by p47 (p97-p47 complex versus p97) [6] | domain selectivity D1 versus D2 (E578Q versus E305Q mutants), in words ([5]; 8-dose titration, Figure 3 / Table S1) |
| --- | --- | --- | --- | --- | --- | --- | --- | --- | --- | --- | --- |
| c1ccc(CNc2nc(NCc3ccccc3)c3ccccc3n2)cc1 [DBeQ, N2,N4-dibenzylquinazoline-2,4-diamine] | inhibit both the D1 and D2 ATPase domains | 5.4 | 7.6 | 1.4 | 3 | 12.3 | 13.1 | 2.4 |  |  |  |
| COc1cccc2c(NCc3ccccc3)nc(-n3c(N)nc4ccccc43)nc12 [ML240] | selectively inhibit D2 |  |  |  |  |  |  |  | less inhibition of the p97-p47 complex | ~ 50 fold |  |
| c1ccc(CNc2nc(N3CCOc4ccccc43)nc3c2CCCC3)cc1 [ML241] | selectively inhibit D2 |  |  |  |  |  |  |  | less inhibition of the p97-p47 complex | ~ 50 fold |  |
| Cc1cc(OCc2nnc(SC3CCCC3)n2-c2cccnc2)ccc1-c1ccc(S(C)(=O)=O)cc1 [NMS-873] | inhibit both the D1 and D2 ATPase domains |  |  |  |  |  |  |  |  |  | inhibited the ATPase activity of both the D1 and D2 domains |
